Results reported in ChEMBL document CHEMBL1130160 (J Med Chem, 1997).

Columns and labels:
[1] = test system: Rattus norvegicus; experiment: Dose required to reduce serum cholesterol by 50% relative to OVX controls was determined (in vivo); assay type: functional
Method in brief: (§1)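 OVX Sprague–Dawley rats (75 days old), 5–6 per group, dosed once daily by oral gavage for 4 consecutive days, starting 14 days after ovariectomy. Vehicle was 20% β-hydroxycyclodextrin at 1 mL/kg, or 1.5% carboxymethylcellulose in some cases. Rats were fasted after the last dose and bled by cardiac puncture next morning.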

[2] = test system: Rattus norvegicus; experiment: Minimum effective dose at which significant increase in uterine eosinophil peroxidase (EPO) activity in rat was determined (in vivo); assay type: functional; details: read-out: MED
[3] = test system: Rattus norvegicus; experiment: Percent decrease in serum cholesterol relative to OVX control at 1 mg/kg in rat; assay type: functional; method in brief: as §1
[4] = test system: Rattus norvegicus; experiment: Minimum effective dose at which significant increase in uterine weight/body weight in rat was determined (in vivo); expressed as % increase relative to ovariectomized (OVX) controls; assay type: functional
Method in brief: (§2)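 In 75-day OVX Sprague–Dawley rats dosed orally for 4 days, beginning 2 weeks post-ovariectomy with 5–6 rats per group, whole uteri were weighed the morning after fasting. MED is the lowest dose giving a significant (p≤0.05) rise in uterine weight/body weight, expressed as % increase over OVX controls ±SE.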

[5] = test system: Rattus norvegicus; experiment: Percent decrease in serum cholesterol relative to OVX control at 0.1 mg/kg in rat was determined (in vivo); assay type: functional; method in brief: as §1
[6] = test system: Rattus norvegicus; experiment: Minimum effective dose at which significant increase in uterine weight/body weight in rat was determined (in vivo); assay type: functional; details: read-out: MED; method in brief: as §2
[7] = test system: Rattus norvegicus; experiment: Percent decrease in serum cholesterol relative to OVX control at 10 mg/kg in rat was determined (in vivo); assay type: functional; method in brief: as §1
[8] = target: Estrogen receptor (Homo sapiens, UniProt Q92731+P03372); details: mcf7

| SMILES | ED50 [1] | minimal effective dose [2] | Decrease [3] | Increase [4] | Decrease [5] | minimal effective dose [6] | Decrease [7] | IC50 [8] |
| --- | --- | --- | --- | --- | --- | --- | --- | --- |
| Cl.O=C(c1ccc(OCCN2CCCCC2)cc1)c1c(-c2ccccc2)sc2cc(O)ccc12 | < 0.1 mg/kg | > 10 mg/kg | 53.4% | 38.7% | 55.6% | 0.1 mg/kg | 66% | 2.5 nM |
| COc1ccc(-c2sc3ccccc3c2C(=O)c2ccc(OCCN3CCCCC3)cc2)cc1.O=C(O)CC(O)(CC(=O)O)C(=O)O | – | – | – | – | – | – | – | 100 nM |
| O=C(c1ccc(OCCN2CCCCC2)cc1)c1c(-c2ccc(O)cc2)sc2cc(O)cc(O)c12 | – | – | – | – | – | – | – | 350 nM |
| O=C(c1ccc(OCCN2CCCCC2)cc1)c1c(-c2cccc(F)c2)sc2cc(O)ccc12 | 1 mg/kg | > 10 mg/kg | 62% | – | – | 0.1 mg/kg | – | 2.5 nM |
| O=C(c1ccc(OCCN2CCCCC2)cc1)c1c(-c2ccc(O)cc2)sc2cccc(O)c12 | > 10 mg/kg | > 10 mg/kg | 18% | – | 29.6% | > 10 mg/kg | 31.8% | 190 nM |
| COc1ccc2c(C(=O)c3ccc(OCCN4CCCCC4)cc3)c(-c3ccc(CO)cc3)sc2c1 | – | – | – | – | – | – | – | 600 nM |
| NC(=O)c1ccc(-c2sc3cc(O)ccc3c2C(=O)c2ccc(OCCN3CCCCC3)cc2)cc1 | – | > 10 mg/kg | -21.3% | – | -3.2% | > 10 mg/kg | 10% | – |
| Cc1cc2c(C(=O)c3ccc(OCCN4CCCCC4)cc3)c(-c3ccc(O)cc3)sc2cc1O | 5.4 mg/kg | > 10 mg/kg | 42.2% | – | -4.3% | > 10 mg/kg | 43.7% | – |
| O=C(c1ccc(OCCN2CCCCC2)cc1)c1c(-c2ccc(O)cc2)sc2cc(O)c(O)cc12 | – | – | – | – | – | – | – | 400 nM |
| O=C(c1ccc(OCCN2CCCCC2)cc1)c1c(-c2ccc(O)c(Cl)c2)sc2cc(O)ccc12 | 1.2 mg/kg | > 10 mg/kg | 52.7% | 30.3% | – | 10 mg/kg | – | 2.3 nM |
| Cc1cc2c(C(=O)c3ccc(OCCN4CCCCC4)cc3)c(-c3ccc(O)cc3)sc2c(C)c1O | – | – | – | – | – | – | – | 500 nM |
| Cc1cc(O)ccc1-c1sc2cc(O)ccc2c1C(=O)c1ccc(OCCN2CCCCC2)cc1 | 0.4 mg/kg | > 10 mg/kg | – | – | – | 0.1 mg/kg | – | 2 nM |
| Cl.O=C(c1ccc(OCCN2CCCCC2)cc1)c1c(-c2ccc(Cl)cc2)sc2cc(O)ccc12 | 0.3 mg/kg | > 10 mg/kg | 69.9% | 56.5% | 32.3% | 0.1 mg/kg | 65% | 1 nM |
| COc1ccc2c(C(=O)c3ccc(OCCN4CCCCC4)cc3)c(-c3ccc4c(c3)OCO4)sc2c1 | – | – | – | – | – | – | – | 500 nM |
| Cl.O=C(c1ccc(OCCN2CCCCC2)cc1)c1c(-c2ccccc2)sc2ccccc12 | < 0.1 mg/kg | > 10 mg/kg | 72.6% | 59.2% | 59.4% | 0.1 mg/kg | 45.6% | 300 nM |
| O=C(c1ccc(OCCN2CCCCC2)cc1)c1c(-c2ccc3ccccc3c2)sc2cc(O)ccc12 | 0.2 mg/kg | 0.1 mg/kg | – | – | – | 0.1 mg/kg | – | 80 nM |
| O=C(c1ccc(OCCN2CCCCC2)cc1)c1c(-c2ccc(O)cc2)sc2ccc(O)cc12 | – | > 10 mg/kg | 3.7% | – | 10.4% | > 10 mg/kg | 22.6% | 100 nM |

| SMILES | ED50 [1] | minimal effective dose [2] | Decrease [3] | Increase [4] | Decrease [5] | minimal effective dose [6] | Decrease [7] | IC50 [8] |
| --- | --- | --- | --- | --- | --- | --- | --- | --- |
| COc1ccc2c(C(=O)c3ccc(OCCN4CCCCC4)cc3)c(-c3ccccc3)sc2c1 | – | – | – | – | – | – | – | > 1000 nM |
| Cc1cc(-c2sc3cc(O)ccc3c2C(=O)c2ccc(OCCN3CCCCC3)cc2)ccc1O | 1 mg/kg | > 10 mg/kg | 73.9% | – | 28.4% | > 10 mg/kg | – | 1 nM |
| O=C(c1ccc(OCCN2CCCCC2)cc1)c1c(-c2ccc(O)cc2)sc2c(O)cccc12 | – | > 10 mg/kg | -11.7% | 43.5% | -6.1% | 10 mg/kg | -3.4% | 300 nM |
| O=C(c1ccc(OCCN2CCCCC2)cc1)c1c(-c2ccc(O)cc2)sc2cc(O)c3ccccc3c12 | – | – | – | – | – | – | – | 500 nM |
| O=C(c1ccc(OCCN2CCCCC2)cc1)c1c(-c2ccccc2O)sc2cc(O)ccc12 | > 10 mg/kg | > 10 mg/kg | – | – | 7.8% | > 10 mg/kg | – | 10 nM |
| O=C(c1ccc(OCCN2CCCCC2)cc1)c1c(-c2ccc([N+](=O)[O-])cc2)sc2cc(O)ccc12 | – | – | – | – | – | – | – | 500 nM |
| O=C(O)c1ccc(-c2sc3cc(O)ccc3c2C(=O)c2ccc(OCCN3CCCCC3)cc2)cc1 | – | > 10 mg/kg | -8.8% | – | 3.1% | > 10 mg/kg | 24.6% | – |
| COc1cc(O)ccc1-c1sc2cc(O)ccc2c1C(=O)c1ccc(OCCN2CCCCC2)cc1 | < 0.1 mg/kg | 1 mg/kg | 79% | – | – | 0.1 mg/kg | – | 2 nM |
| Cc1c(O)cc(C)c2c(C(=O)c3ccc(OCCN4CCCCC4)cc3)c(-c3ccc(O)cc3)sc12 | – | – | – | – | – | – | – | 100 nM |
| O=C(c1ccc(OCCN2CCCCC2)cc1)c1c(-c2ccc(O)cc2)sc2cc(O)c(F)cc12 | > 10 mg/kg | > 10 mg/kg | 4.1% | – | 4.6% | > 10 mg/kg | 31.6% | 3 nM |
| C#Cc1ccc2c(C(=O)c3ccc(OCCN4CCCCC4)cc3)c(-c3ccc(O)cc3)sc2c1 | 0.5 mg/kg | > 10 mg/kg | 58.7% | 27.8% | 39.4% | 1 mg/kg | 65.8% | – |
| C#Cc1ccc(-c2sc3cc(O)ccc3c2C(=O)c2ccc(OCCN3CCCCC3)cc2)cc1 | > 10 mg/kg | > 10 mg/kg | 32.7% | – | 9.1% | > 10 mg/kg | 35.8% | – |
| COc1ccc(-c2sc3c(OC)c(OC)c(OC)cc3c2C(=O)c2ccc(OCCN3CCCCC3)cc2)cc1.Cl | – | – | – | – | – | – | – | 350 nM |
| CC/C(=C(\c1ccccc1)c1ccc(OCCN(C)C)cc1)c1ccccc1 [TAMOXIFEN] | 0.2 mg/kg | 0.1 mg/kg | 71.1% | 62.4% | 39.2% | 0.1 mg/kg | 67% | – |
| Cc1ccccc1-c1sc2cc(O)ccc2c1C(=O)c1ccc(OCCN2CCCCC2)cc1 | > 10 mg/kg | > 10 mg/kg | – | – | – | 10 mg/kg | – | 0.7 nM |
| COc1ccc(-c2sc3cc(O)ccc3c2C(=O)c2ccc(OCCN3CCCCC3)cc2)cc1 | < 0.1 mg/kg | > 10 mg/kg | 75.6% | – | 65.2% | > 10 mg/kg | 72.6% | 1000 nM |
